The values that follow come from ChEMBL document CHEMBL4229515, “A novel synthesis of 2-arylbenzimidazoles in molecular sieves-MeOH system and their antitubercular activity” (Bioorg Med Chem, 2018).

Values after ≈ are worked out from the molar mass of the structure shown.

Data set [1] deals with Mycobacterium tuberculosis. The data set is described as follows: Antimycobacterial activity against Mycobacterium tuberculosis H37Rv by BACTEC 460 radiometric method. Format: functional. The procedure, abridged:
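Radiometric BACTEC assay against the H37Rv strain, run per a previously reported method. Positive controls were rifampicin, streptomycin and isoniazid. The MIC was read in µM.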

The nature of data set [2]: Lipophilicity, log P of the compound. Format: physicochemical. Conditions: octanol/water.
Data set [3] addresses DNA gyrase subunit A/DNA gyrase subunit B (Mycobacterium tuberculosis (strain ATCC 25618 / H37Rv), UniProt P9WG45+P9WG47). The data set is described as follows: Inhibition of Mycobacterium tuberculosis DNA gyrase supercoiling activity using relaxed pBR322 as substrate after 30 mins by agarose gel electrophoresis. Format: protein-complex assay.

Chain of DNA gyrase subunit A/DNA gyrase subunit B (P9WG45 whole entry): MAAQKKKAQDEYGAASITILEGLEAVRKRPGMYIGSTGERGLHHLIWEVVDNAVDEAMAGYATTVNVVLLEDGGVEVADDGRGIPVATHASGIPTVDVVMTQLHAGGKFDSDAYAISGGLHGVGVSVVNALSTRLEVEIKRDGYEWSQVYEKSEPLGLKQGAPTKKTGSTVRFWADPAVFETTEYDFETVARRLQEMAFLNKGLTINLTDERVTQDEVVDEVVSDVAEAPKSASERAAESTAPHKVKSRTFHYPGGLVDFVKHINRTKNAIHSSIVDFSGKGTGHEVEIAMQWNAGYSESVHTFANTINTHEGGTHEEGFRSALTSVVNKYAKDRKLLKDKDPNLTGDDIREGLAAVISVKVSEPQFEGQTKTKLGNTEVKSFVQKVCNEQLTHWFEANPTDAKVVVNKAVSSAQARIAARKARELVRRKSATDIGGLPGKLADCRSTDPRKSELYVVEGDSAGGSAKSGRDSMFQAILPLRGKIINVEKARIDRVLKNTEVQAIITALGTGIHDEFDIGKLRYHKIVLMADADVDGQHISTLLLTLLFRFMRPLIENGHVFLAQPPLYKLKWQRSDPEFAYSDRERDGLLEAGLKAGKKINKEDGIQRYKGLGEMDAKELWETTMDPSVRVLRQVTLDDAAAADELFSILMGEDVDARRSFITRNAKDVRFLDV
Chain of DNA gyrase subunit A/DNA gyrase subunit B (P9WG47 whole entry): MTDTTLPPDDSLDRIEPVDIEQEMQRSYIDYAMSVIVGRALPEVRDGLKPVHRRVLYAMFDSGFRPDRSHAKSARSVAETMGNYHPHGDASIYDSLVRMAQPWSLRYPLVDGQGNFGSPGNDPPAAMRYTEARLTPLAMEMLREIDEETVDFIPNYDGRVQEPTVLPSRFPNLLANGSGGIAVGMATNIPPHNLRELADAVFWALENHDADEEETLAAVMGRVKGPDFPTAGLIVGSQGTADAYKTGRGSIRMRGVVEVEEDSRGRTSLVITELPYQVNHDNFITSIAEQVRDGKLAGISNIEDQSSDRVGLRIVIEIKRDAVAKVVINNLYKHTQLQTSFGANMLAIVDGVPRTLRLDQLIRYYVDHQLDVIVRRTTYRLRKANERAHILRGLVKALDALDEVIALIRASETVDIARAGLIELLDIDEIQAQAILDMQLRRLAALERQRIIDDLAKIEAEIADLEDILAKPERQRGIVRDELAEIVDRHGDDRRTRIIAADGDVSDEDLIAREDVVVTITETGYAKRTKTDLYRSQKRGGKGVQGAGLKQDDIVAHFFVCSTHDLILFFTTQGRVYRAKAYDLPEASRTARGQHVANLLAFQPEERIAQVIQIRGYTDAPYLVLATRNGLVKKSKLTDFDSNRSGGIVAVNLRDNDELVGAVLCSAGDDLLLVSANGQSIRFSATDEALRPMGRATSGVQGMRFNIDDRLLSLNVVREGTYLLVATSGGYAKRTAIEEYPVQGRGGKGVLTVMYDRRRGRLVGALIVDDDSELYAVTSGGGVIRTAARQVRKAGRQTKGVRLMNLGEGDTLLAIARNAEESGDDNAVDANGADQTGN

Compound `Fc1ccc(Cn2c(-c3ccc(F)cc3)nc3ccccc32)cc1` registered an MIC in data set [1] of 312 µM (≈ 99.9 µg/mL). For the same compound, the logP in data set [2] (read-out: logP) came to 5.51.

`COc1ccccc1-c1nc2ccccc2[nH]1`: it took 406 µM (≈ 91.1 µg/mL) to inhibit growth in data set [1] (MIC). Further, the log partition coefficient (logP) in data set [2] (read-out: logP) was 2.74.

`Oc1ccc(-c2nc3ccccc3[nH]2)cc1` returned an MIC in data set [1] of 424 µM (≈ 89.1 µg/mL). Further, in data set [2] (read-out: logP), the log partition coefficient (logP) worked out at 2.47.

As for `COc1ccc2c(c1)nc(-c1ccc3c(c1)OCO3)n2Cc1ccc2c(c1)OCO2`, in data set [1], the MIC is 24 µM (≈ 9.66 µg/mL). The compound also had a concentration for half-maximal inhibition (IC50) in data set [3] of 294 µM. The logP in data set [2] (read-out: logP) turned out to be 4.26.

As to `c1ccc2c(c1)nc(-c1ccc3c(c1)OCO3)n2Cc1ccc2c(c1)OCO2`, in data set [1], 67 µM (≈ 24.9 µg/mL) was the least that counted as inhibitory (MIC). Besides, the concentration for half-maximal inhibition (IC50) in data set [3] is 85.7 µM. Further, the logP in data set [2] (read-out: logP) came out at 2.64.

In the case of `COc1ccc2[nH]c(-c3ccc(F)cc3)nc2c1`, the MIC in data set [1] stood at 103 µM (≈ 25 µg/mL). In addition, the IC50 in data set [3] worked out at 380 µM. Moreover, the logP in data set [2] (read-out: logP) came out at 2.9.

In data set [1], `COc1ccc2c(c1)nc(-c1ccc(F)cc1)n2Cc1ccc(F)cc1` registered an MIC of 285 µM (≈ 99.9 µg/mL). In addition, the logP in data set [2] (read-out: logP) worked out at 5.02.

Regarding `NNC(=O)c1ccncc1` [ISONIAZID], the MIC in data set [1] was determined as 1 µM (≈ 0.137 µg/mL). The logP in data set [2] is 0.64.

In turn, `CO[C@H]1/C=C/O[C@@]2(C)Oc3c(C)c(O)c4c(O)c(c(/C=N/N5CCN(C)CC5)c(O)c4c3C2=O)NC(=O)/C(C)=C\C=C\[C@H](C)[C@H](O)[C@@H](C)[C@@H](O)[C@@H](C)[C@H](OC(C)=O)[C@@H]1C` [RIFAMPIN] gave a minimal inhibitory concentration (MIC) in data set [1] of 3 µM (≈ 2.47 µg/mL). This compound also gave a logP in data set [2] of 3.72.

For the compound `[H]/N=C(/N)N[C@H]1[C@H](O)[C@@H](O)[C@H](O[C@@H]2O[C@@H](C)[C@](O)(C=O)[C@H]2O[C@@H]2O[C@@H](CO)[C@H](O)[C@@H](O)[C@@H]2NC)[C@@H](N/C(N)=N\[H])[C@@H]1O` [STREPTOMYCIN], it took 4 µM (≈ 2.33 µg/mL) to inhibit growth in data set [1] (MIC). Moreover, the logP in data set [2] (read-out: logP) is 8.01.

Usually MIC stands for the least concentration at which growth counts as inhibited. A high value points to weaker potency. As a reminder, the logP is the decadic logarithm of the partition coefficient of the neutral form, usually between octanol and water. The IC50 is the concentration that gives 50% inhibition.
